Screens as filed in PubChem.
Fibroblast inh: blocks proliferation of human lung fibroblasts. LL 47 human lung fibroblast viability, ATP luminescence; stronger effect = lower value. viability, % at 10 µM. 85,000 tested, 1.1% active. AID 719;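 active means viability at or below 50% in the single dose screen; inactive means viability above 50%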;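 further: compound exposure lasted 72 h before the ATP readout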
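material = human LL 47 lung fibroblast cells | dosing = compounds added from tenfold dosing solution, 0.1% DMSO final | timing = overnight cell rest, 72 h compound treatment at 37 °C | measured by = CellTiter-Glo luminescence measuring cellular ATP | evaluation = % viability versus median cells-only luminescence | control set = cell-only wells, no compound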
HUVEC inhibit: blocks proliferation of human endothelial cells | HUVEC proliferation, CellTiter-Glo luminescence, 72 h; stronger effect = lower value | viability, % at 10 µM (by protocol) | 86,000 tested, 1.1% active;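 active means viability at or below 30%; inactive means viability above 30%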
bCat KO growth: beta-catenin-lacking colon tumor cell growth suppression. HCT116 beta-catenin knockout viability, CellTiter-Glo, 60 h; stronger effect = lower value. viability, % at 10 µM. 140,000 tested, 1.5% active. AID 818;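 active means viability at or under a set limit, the compound median less 4 SD, cut at about 6% in these data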
HCT116 PTEN-null: growth suppressors of cells with PTEN tumor suppressor deletion; HCT116 PTEN-null viability, CellTiter-Glo, 60 h; stronger effect = lower value; viability, % at 10 µM; 140,000 tested, 1.2% active; AID 827;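 active means viability at or below a set limit, 4 SD under the median of all tested compounds, cut at about 3.7% in these data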;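 further: PTEN knockout HCT116 line with beta catenin targeted HCT116 as companion control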
H69AR growth 86K: blocks growth of human H69AR lung tumor cells | H69AR lung tumor viability, ATP luminescence, 72 h; stronger effect = lower value | viability, % at 10 µM | 85,000 tested, 6% active;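 active means viability at or below 40%; inactive means viability above 40%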;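 further: multidrug resistant small cell line overexpressing MRP-1 efflux transporter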
Each line names hits and unclear results; the compound was inactive in the other large screens. This is one part of a sample in which hits are shown more often than they occur.

Cc1ccc(-c2nnc(N3CCN(C(=O)c4ccco4)CC3)c3ccccc23)cc1	none
CC1(C)Oc2nc3ccccc3n2/C1=C\C#N	none
CCCCCn1c(N2CCN(c3cccc(Cl)c3)CC2)nc2c1c(=O)[nH]c(=O)n2C	none
CC1CCN(S(=O)(=O)c2ccc(NC(=O)Cn3nnc(-c4ccccc4)n3)cc2)CC1	Fibroblast inh 29, H69AR growth 86K 19
c1csc(-c2nc3c4ccccc4c4ccccc4c3[nH]2)c1	H69AR growth 86K 29.6
O=C(Nc1ccccc1)c1ccc(-c2ccc(Br)cc2)o1	none
COC(=O)C1=C(C(=O)OC)SC(=C2C(=S)C(C)(C)N(C(=O)C(C)C)c3ccccc32)S1	none
COc1cccc(-c2cc(C(=O)Nc3cccnc3)no2)c1	none
CCOC(=O)c1nnc(-c2ccccc2)nc1NCc1ccccc1	none (no result: Fibroblast inh, HUVEC inhibit, H69AR growth 86K)
O=C(NCC1CCCO1)c1ccc(S(=O)(=O)N2CCC(c3nc4ccc(Cl)cc4[nH]3)CC2)cc1 (stereo not drawn)	H69AR growth 86K 36
COc1ccc(-c2cc3ccccc3oc2=O)cc1NC(=O)c1ccc(Br)o1	H69AR growth 86K 32
Cc1c(Cl)ccc2c1NC(=O)[C@]21N[C@@H](Cc2ccccc2)[C@H]2C(=O)N(c3ccc(F)cc3)C(=O)[C@H]21	H69AR growth 86K 18.9
CCOc1cc(NC(=O)c2ccco2)c(OCC)cc1NC(=O)COc1ccccc1C	H69AR growth 86K 19.8 (no result: bCat KO growth, HCT116 PTEN-null)
O=C(CSc1nc2ccccc2c(=O)n1CC1CCCO1)NCC1CCCO1 (stereo not drawn)	none
Cn1c(=O)c2c(nc(N3CCN(Cc4ccccc4)CC3)n2CC(=O)c2ccccc2)n(C)c1=O	H69AR growth 86K 32 (no result: bCat KO growth, HCT116 PTEN-null)
O=C(O)c1cccc(NC(=O)c2cccc(S(=O)(=O)N3CCCCC3)c2)c1	none
Nc1nc(NC(=O)c2cccc(S(=O)(=O)N3CCCCCC3)c2)nc(-c2ccccc2)n1	Fibroblast inh 25, H69AR growth 86K 5.3
O=C1C(Cl)=C(N2CCCCC2)C(=O)C(Cl)=C1c1cnc(N2CCCCC2)s1	Fibroblast inh 19, HUVEC inhibit 14, bCat KO growth 1.1, HCT116 PTEN-null 1.5, H69AR growth 86K 1.6
C/C(=N\Nc1nc(C)cc(=O)[nH]1)C1CC1	none (no result: Fibroblast inh, HUVEC inhibit, H69AR growth 86K)
C/C(Cl)=C\Cn1c(N2CCCC2)nc2c1c(=O)[nH]c(=O)n2C	none
O=C(CSc1nc(-c2ccccc2)c(-c2ccccc2)[nH]1)NCc1ccco1	none
CCOc1cc2nc(-c3ccc(OC)c(OC)c3)nc(NCCCN3CCOCC3)c2cc1OC	H69AR growth 86K 18
CN1CCN(C2=Cc3ccc(Cl)cc3Sc3ccc(F)cc32)CC1	HUVEC inhibit 3.8, H69AR growth 86K 21
Cn1c(C(=O)N2CCN(c3ccc(Cl)cc3)CC2)cc2c(=O)n(C)c3ccccc3c21	none (no result: bCat KO growth, HCT116 PTEN-null)
COc1ccc(CCNC(=O)C2CCN(Cc3nc(-c4ccccc4F)oc3C)CC2)cc1OC	none
CCN(CC)S(=O)(=O)c1cc(NC(=O)COC(=O)c2sc3ccccc3c2Cl)ccc1C	none (no result: Fibroblast inh, HUVEC inhibit, H69AR growth 86K)
CN(Cc1cccs1)C(=O)COc1ccc(-c2nnco2)cc1	none
CCOc1ccc2nc(NCCNC(=O)Nc3ccccc3)c(C#N)cc2c1	H69AR growth 86K 28.1
O=C(CCNC(=O)c1ccc(Cl)cc1)Nc1c(F)c(F)cc(F)c1F	none (no result: Fibroblast inh, HUVEC inhibit, H69AR growth 86K)
O=C(NCCNC(=O)c1cc(OCC(F)(F)F)ccc1OCC(F)(F)F)Nc1ccc(Cl)cc1	bCat KO growth 5.4 (no result: Fibroblast inh, HUVEC inhibit, H69AR growth 86K)
O=Cc1ccc2noc(-c3ccc(Cl)cc3)c2c1	H69AR growth 86K 39
CC(C)Cn1c(-c2ccc(C#N)cc2)nc2c1c(=O)[nH]c(=O)n2CC(C)C	none
CC1CCC(NC(=O)CN2C(=O)COc3ccc(S(=O)(=O)N4CCCC4)cc32)CC1 (stereo not drawn)	none (no result: Fibroblast inh, HUVEC inhibit, H69AR growth 86K)
COc1cc([C@@H]2c3cc4c(cc3[C@H](O)[C@H]3COC(=O)[C@H]23)OCO4)cc(OC)c1OC	H69AR growth 86K 36
CCc1ccc2[nH]c(=O)c(CN(Cc3ccccc3OC)Cc3nnnn3Cc3ccco3)cc2c1	H69AR growth 86K 12
C=CCn1cnc2c(c1=O)c1nc3ccccc3nc1n2/N=C/c1cc(OC)c(OC)c(OC)c1	Fibroblast inh 24, bCat KO growth 0.8, HCT116 PTEN-null 1.4, H69AR growth 86K 8.9
CC#CC[N+](C)(C)CCCCCCCCCCCC	bCat KO growth 0.8, HCT116 PTEN-null 0.6 (no result: Fibroblast inh, HUVEC inhibit, H69AR growth 86K)
COc1ccc(C(=O)Oc2cccc(/C=N/NC(N)=S)c2)cc1	none (no result: Fibroblast inh, HUVEC inhibit, H69AR growth 86K)
Fc1cccc(Cl)c1CSc1nnnn1-c1ccc2c(c1)OCO2	H69AR growth 86K 15
CCC(=O)Nc1nnc(SCC(=O)N2c3ccccc3CC2C)s1 (stereo not drawn)	Fibroblast inh 37
CCOC(=O)C1C(=O)C=C(c2ccc([N+](=O)[O-])cc2)CC1c1ccccc1 (stereo not drawn)	none (no result: Fibroblast inh, HUVEC inhibit, H69AR growth 86K)
CC1(C)Cc2ccccc2-c2nc(NCCCO)n(-c3ccccc3)c(=O)c21	none
